Experimental data reported in ChEMBL document CHEMBL3352548, “Small-molecule suppression of β-lactam resistance in multidrug-resistant gram-negative pathogens” (J Med Chem, 2014).

Legend:
Acinetobacter baumannii [1] = test: Antibacterial activity against Acinetobacter baumannii ATCC BAA-1605 assessed as reduction in CFU at 15 uM after 6 hrs by time kill assay; format: functional
Outline: (§1)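 Time-kill: cultures were grown at 37 °C with shaking with compound (15 μM for BAA-1605, 60 μM for PA53), meropenem (1–32 μg/mL for BAA-1605, 1–64 μg/mL for PA53), or both. Samples taken at 2, 4, 6, 8 and 24 h were serially diluted in CAMHB, plated on nutrient agar, incubated overnight at 37 °C, and colonies counted.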

Pseudomonas aeruginosa [2] = test: Antibacterial activity against Pseudomonas aeruginosa PA53 assessed as reduction in CFU at 60 uM after 6 hrs by time kill assay in presence of 4 ug/ml meropenem; format: functional; outline: as §1
Acinetobacter baumannii [3] = test: Antibacterial activity against Acinetobacter baumannii ATCC BAA-1605 assessed as meropenem MIC at 25 uM after 6 hrs in presence of 10% bovine plasma by time kill assay (Rvb meropenem MIC in absence of plasma= 2 ug/ml); format: functional; details: ATCC BAA-1605, 6 h
Outline: (§2)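 Meropenem MIC against A. baumannii BAA-1605 in CAMHB containing 10% bovine plasma, with compound held at fixed 15, 20, 25 or 30 μM. Parallel runs were done in CAMHB without plasma.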

Acinetobacter baumannii [4] = test: Antibacterial activity against Acinetobacter baumannii ATCC BAA-1605 assessed as cell death at 15 uM after 16 hrs by checkerboard assay in presence of meropenem; format: functional
Outline: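 Checkerboard in CAMHB with BAA-1605 at 5 × 10^5 CFU/mL. Compound and meropenem were each serially two-fold diluted along perpendicular axes, with one […] row and column giving each agent's MIC alone. ΣFIC = (combination MIC/MIC alone) for compound plus the same for antibiotic. ≤0.5 was taken as synergy, 0.5–2 as indifference, ≥2 as antagonism.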

Acinetobacter baumannii [5] = test: Antibacterial activity against Acinetobacter baumannii ATCC BAA-1605 assessed as cell death at 15 uM after 16 hrs by checkerboard assay in presence of 10% bovine plasma; format: functional; details: ATCC BAA-1605, Plasma
Outline: (§3)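 A. baumannii BAA-1605 MIC of compound alone, measured in cation-adjusted Mueller–Hinton broth (CAMHB) supplemented with 10% or 50% bovine plasma.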

Acinetobacter baumannii [6] = test: Antibacterial activity against Acinetobacter baumannii ATCC BAA-1605 assessed as complete inhibition of bacterial growth after 16 hrs by microdilution method; format: functional; details: ATCC BAA-1605, 16 h
Outline: (§4)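 MIC of each compound alone was determined first. Antibiotic MICs (imipenem or meropenem for A. baumannii; ceftazidime or meropenem for P. aeruginosa) were then measured with compound at fixed sub-MIC concentrations. Fold reduction is MIC without compound divided by MIC with compound.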

Pseudomonas aeruginosa [7] = test: Antibacterial activity against Pseudomonas aeruginosa PA53 assessed as fold reduction in ceftazidime MIC at 60 uM after 16 hrs by microdilution method; format: functional; outline: as §4
Pseudomonas aeruginosa [8] = test: Antibacterial activity against Pseudomonas aeruginosa PA53 assessed as reduction in CFU at 60 uM after 6 hrs by time kill assay; format: functional; outline: as §1
Acinetobacter baumannii [9] = test: Antibacterial activity against Acinetobacter baumannii ATCC BAA-1605 assessed as meropenem MIC at 30 uM after 6 hrs in presence of 10% bovine plasma by time kill assay (Rvb meropenem MIC in absence of plasma= 0.5 ug/ml); format: functional; details: ATCC BAA-1605, 6 h; outline: as §2
[10] = Hemolytic activity in sheep red blood cells up to 400 uM by UV spectrophotometry; format: ADME, cell-based, Ovis aries; details: erythrocyte
Outline: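 Mechanically defibrinated sheep blood cells were washed three times by centrifugation in PBS and diluted 10-fold. Compound in PBS was added and samples shaken at 200 rpm for 1 h at 37 °C. Supernatant was diluted 40-fold in water and read at 540 nm. PBS served as zero-lysis control and 1% Triton X as 100% lysis control.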

Pseudomonas aeruginosa [11] = test: Antibacterial activity against Pseudomonas aeruginosa PA53 assessed as complete inhibition of bacterial growth after 16 hrs by microdilution method; format: functional; details: PA53, 16 h; outline: as §4
Pseudomonas aeruginosa [12] = test: Antibacterial activity against Pseudomonas aeruginosa PA53 assessed as fold reduction in meropenem MIC at 60 uM after 16 hrs by microdilution method; format: functional; outline: as §4
Pseudomonas aeruginosa [13] = test: Antibacterial activity against Pseudomonas aeruginosa PA53 assessed as reduction in CFU at 60 uM after 6 hrs by time kill assay in presence of 1 ug/ml meropenem; format: functional; outline: as §1
[14] = Cytotoxicity against human HaCaT cells after 12 to 18 hrs by MTT assay; format: cell-based; details: read-out: TCID50
Outline: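 HaCaT keratinocytes were grown in 10% FBS–DMEM with penicillin/streptomycin, seeded at 8 × 10^4 cells/mL and grown overnight to 90% confluence. Serial dilutions (2.5 mM to 1.22 μM, duplicate) were applied overnight. MTT was added for 4 h in the dark, then SDS/HCl solubilizer for 12–18 h. Absorbance was read at 550 nm against a 670 nm reference.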

Acinetobacter baumannii [15] = test: Antibacterial activity against Acinetobacter baumannii ATCC BAA-1605 assessed as reduction in CFU at 15 uM after 6 hrs by time kill assay in presence of 1 ug/ml meropenem; format: functional; outline: as §1
Acinetobacter baumannii [16] = test: Antibacterial activity against Acinetobacter baumannii ATCC BAA-1605 assessed as meropenem MIC at 20 uM after 6 hrs in presence of 10% bovine plasma by time kill assay (Rvb meropenem MIC in absence of plasma= 4 ug/ml); format: functional; details: ATCC BAA-1605, 6 h; outline: as §2
Acinetobacter baumannii [17] = test: Antibacterial activity against Acinetobacter baumannii ATCC BAA-1605 assessed as fold reduction in meropenem MIC at 15 uM after 16 hrs by microdilution method; format: functional; outline: as §4
Acinetobacter baumannii [18] = test: Antibacterial activity against Acinetobacter baumannii ATCC BAA-1605 assessed as fold reduction in imipenem MIC at 15 uM after 16 hrs by microdilution method; format: functional; outline: as §4
Acinetobacter baumannii [19] = test: Antibacterial activity against Acinetobacter baumannii ATCC BAA-1605 assessed as cell death at 15 uM after 16 hrs by checkerboard assay in presence of 50% bovine plasma; format: functional; details: ATCC BAA-1605, Plasma; outline: as §3
Acinetobacter baumannii [20] = test: Antibacterial activity against Acinetobacter baumannii ATCC BAA-1605 assessed as meropenem MIC at 15 uM after 6 hrs in presence of 10% bovine plasma by time kill assay (Rvb meropenem MIC in absence of plasma= 32 ug/ml); format: functional; details: ATCC BAA-1605, 6 h; outline: as §2
Acinetobacter baumannii [21] = test: Antibacterial activity against Acinetobacter baumannii ATCC BAA-1605 assessed as reduction in CFU at 15 uM after 6 hrs by time kill assay in presence of 4 ug/ml meropenem; format: functional; outline: as §1

## Cl.Nc1nc(-c2ccc(NC(=O)c3cc(Cl)cc(Cl)c3)cc2)c[nH]1
Acinetobacter baumannii [1]
  fold change (FC): 2.53
Pseudomonas aeruginosa [2]
  fold change (FC): 3.2
Acinetobacter baumannii [3]
  MIC: 8 µg/mL
Acinetobacter baumannii [4]
  fractional inhibitory concentration index (FICI): 0.375
Acinetobacter baumannii [5]
  MIC: 50 µM
Acinetobacter baumannii [6]
  MIC: 50 µM
Pseudomonas aeruginosa [7]
  fold change (FC): 16
Pseudomonas aeruginosa [8]
  fold change (FC): 2.49
Acinetobacter baumannii [9]
  MIC: 0.5 µg/mL
[10]
  Activity: Non-toxic
Pseudomonas aeruginosa [11]
  MIC: > 200 µM
Pseudomonas aeruginosa [12]
  fold change (FC): 8
Pseudomonas aeruginosa [13]
  fold change (FC): 3.2
[14]
  CC50: 387 µM
Acinetobacter baumannii [15]
  fold change (FC): 4
Acinetobacter baumannii [16]
  MIC: 16 µg/mL
Acinetobacter baumannii [17]
  fold change (FC): 8
Acinetobacter baumannii [18]
  fold change (FC): 8
Acinetobacter baumannii [19]
  MIC: 200 µM
Acinetobacter baumannii [20]
  MIC: 32 µg/mL
Acinetobacter baumannii [21]
  fold change (FC): 4
